Laboratory results reported in ChEMBL document CHEMBL2346522, “Rational design of apoptosis signal-regulating kinase 1 inhibitors: discovering novel structural scaffold” (Eur J Med Chem, 2013).

How the values were obtained:
[1] = biological target: T1, Mitogen-activated protein kinase kinase kinase 5 (Homo sapiens, UniProt Q99683); test: Inhibition of human ASK1 using MBP as substrate incubated for 10 mins prior to ATP addition measured after 20 mins by liquid scintillation counting analysis
T1 sequence (Q99683 whole entry): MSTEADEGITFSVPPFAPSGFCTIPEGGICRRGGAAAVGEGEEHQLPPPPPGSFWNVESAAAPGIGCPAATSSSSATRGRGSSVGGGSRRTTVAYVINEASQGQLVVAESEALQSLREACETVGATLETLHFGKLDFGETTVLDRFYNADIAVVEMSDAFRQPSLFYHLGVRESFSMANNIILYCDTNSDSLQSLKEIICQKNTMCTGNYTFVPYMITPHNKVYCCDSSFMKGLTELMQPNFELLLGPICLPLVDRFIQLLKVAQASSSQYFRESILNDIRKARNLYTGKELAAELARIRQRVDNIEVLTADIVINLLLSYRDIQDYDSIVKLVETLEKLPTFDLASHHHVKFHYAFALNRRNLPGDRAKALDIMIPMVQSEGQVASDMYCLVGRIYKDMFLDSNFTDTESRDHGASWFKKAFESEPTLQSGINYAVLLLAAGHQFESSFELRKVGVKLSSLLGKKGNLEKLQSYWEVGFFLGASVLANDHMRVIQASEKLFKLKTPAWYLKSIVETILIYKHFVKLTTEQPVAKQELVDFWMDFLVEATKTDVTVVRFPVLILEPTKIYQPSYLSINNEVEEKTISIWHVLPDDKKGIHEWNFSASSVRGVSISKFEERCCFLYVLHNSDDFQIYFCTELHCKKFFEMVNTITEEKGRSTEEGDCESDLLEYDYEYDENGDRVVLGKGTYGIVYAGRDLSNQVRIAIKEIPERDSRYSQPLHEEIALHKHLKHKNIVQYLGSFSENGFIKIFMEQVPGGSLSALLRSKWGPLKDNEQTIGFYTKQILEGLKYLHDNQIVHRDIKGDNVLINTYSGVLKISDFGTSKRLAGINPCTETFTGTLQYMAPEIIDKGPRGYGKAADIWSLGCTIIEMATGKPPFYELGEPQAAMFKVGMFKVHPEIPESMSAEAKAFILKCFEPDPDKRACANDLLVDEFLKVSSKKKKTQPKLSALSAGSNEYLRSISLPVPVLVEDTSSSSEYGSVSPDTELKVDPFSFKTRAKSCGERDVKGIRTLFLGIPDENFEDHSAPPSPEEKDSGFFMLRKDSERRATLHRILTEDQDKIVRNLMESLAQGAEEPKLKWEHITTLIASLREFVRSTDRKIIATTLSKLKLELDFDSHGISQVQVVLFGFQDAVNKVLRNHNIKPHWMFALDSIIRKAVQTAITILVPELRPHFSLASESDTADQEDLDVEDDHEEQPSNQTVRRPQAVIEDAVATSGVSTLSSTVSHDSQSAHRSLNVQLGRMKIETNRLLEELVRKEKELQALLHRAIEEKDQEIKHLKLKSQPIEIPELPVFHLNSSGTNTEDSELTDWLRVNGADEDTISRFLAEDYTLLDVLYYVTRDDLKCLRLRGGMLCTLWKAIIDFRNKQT
Procedure, shortened: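 Inhibitor added from a DMSO stock is incubated with enzyme on ice for 10 min. The reaction is started with ATP plus MgCl₂ in MOPS pH 7.2, and labeled and unlabeled ATP are combined.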

[2] = biological target: Casein kinase II (Homo sapiens) (UniProt P67870+P68400+P19784); test: Inhibition of human CK2 using RRRDDDSDDD as substrate assessed as residual activity at 10 uM incubated for 10 mins prior to ATP addition measured after 20 mins by liquid scintillation counting analysis; format: protein-complex assay
[3] = biological target: Mitogen-activated protein kinase 10 (Homo sapiens) (UniProt P53779); test: Inhibition of human JNK3 using JNK3tide as substrate assessed as residual activity at 10 uM incubated for 10 mins prior to ATP addition measured after 20 mins by liquid scintillation counting analysis
Mitogen-activated protein kinase 10 (Homo sapiens), sequence (P53779 whole entry): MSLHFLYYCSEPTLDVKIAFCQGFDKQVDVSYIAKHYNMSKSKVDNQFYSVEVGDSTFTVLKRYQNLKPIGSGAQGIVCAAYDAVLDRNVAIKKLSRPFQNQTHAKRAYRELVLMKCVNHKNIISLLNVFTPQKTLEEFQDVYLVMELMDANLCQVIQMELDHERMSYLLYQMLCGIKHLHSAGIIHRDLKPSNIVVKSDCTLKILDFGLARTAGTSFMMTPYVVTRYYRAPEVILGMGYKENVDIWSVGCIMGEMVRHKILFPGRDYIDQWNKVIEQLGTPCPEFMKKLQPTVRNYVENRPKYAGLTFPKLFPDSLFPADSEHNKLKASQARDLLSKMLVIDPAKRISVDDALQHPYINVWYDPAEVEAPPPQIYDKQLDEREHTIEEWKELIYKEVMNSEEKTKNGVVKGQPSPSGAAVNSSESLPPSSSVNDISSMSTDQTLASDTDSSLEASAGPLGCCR

[4] = biological target: Angiopoietin-1 receptor (Homo sapiens) (UniProt Q02763); test: Inhibition of human Tie2 using TK substrate 2 as substrate assessed as residual activity at 10 uM incubated for 10 mins prior to ATP addition measured after 20 mins by liquid scintillation counting analysis
Angiopoietin-1 receptor (Homo sapiens), sequence (Q02763 whole entry): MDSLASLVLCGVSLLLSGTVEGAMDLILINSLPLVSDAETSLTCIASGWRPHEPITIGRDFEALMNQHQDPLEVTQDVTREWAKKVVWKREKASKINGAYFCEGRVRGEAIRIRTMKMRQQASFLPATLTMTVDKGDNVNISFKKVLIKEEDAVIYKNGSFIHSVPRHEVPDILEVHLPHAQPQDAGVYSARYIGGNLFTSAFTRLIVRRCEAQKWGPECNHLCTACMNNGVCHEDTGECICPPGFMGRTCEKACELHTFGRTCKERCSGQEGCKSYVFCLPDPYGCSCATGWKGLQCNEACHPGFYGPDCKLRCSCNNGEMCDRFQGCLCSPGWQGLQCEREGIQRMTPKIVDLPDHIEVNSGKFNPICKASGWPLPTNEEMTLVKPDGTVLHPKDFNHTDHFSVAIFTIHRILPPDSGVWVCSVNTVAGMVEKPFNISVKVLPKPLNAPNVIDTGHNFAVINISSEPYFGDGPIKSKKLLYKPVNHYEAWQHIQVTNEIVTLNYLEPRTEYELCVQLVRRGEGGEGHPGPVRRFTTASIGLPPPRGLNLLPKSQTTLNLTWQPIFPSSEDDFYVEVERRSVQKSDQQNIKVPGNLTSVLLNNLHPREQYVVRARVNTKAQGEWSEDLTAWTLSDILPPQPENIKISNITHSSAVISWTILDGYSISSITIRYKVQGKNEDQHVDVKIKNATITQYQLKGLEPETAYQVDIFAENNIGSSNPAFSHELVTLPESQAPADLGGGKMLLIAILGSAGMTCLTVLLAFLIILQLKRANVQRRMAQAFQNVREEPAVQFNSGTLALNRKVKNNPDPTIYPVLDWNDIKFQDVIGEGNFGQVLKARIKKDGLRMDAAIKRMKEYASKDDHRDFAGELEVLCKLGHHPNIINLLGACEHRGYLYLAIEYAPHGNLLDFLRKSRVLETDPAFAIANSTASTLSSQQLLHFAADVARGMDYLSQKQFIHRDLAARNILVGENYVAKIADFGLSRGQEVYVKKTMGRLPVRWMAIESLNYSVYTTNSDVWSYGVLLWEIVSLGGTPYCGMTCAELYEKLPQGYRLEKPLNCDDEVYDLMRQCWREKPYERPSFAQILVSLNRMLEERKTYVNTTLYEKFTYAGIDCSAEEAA

[5] = biological target: Fibroblast growth factor receptor 1 (Homo sapiens) (UniProt P11362); test: Inhibition of human FGFR1 using IGF-IRtide (12 to 527) as substrate assessed as residual activity at 10 uM incubated for 10 mins prior to ATP addition measured after 20 mins by liquid scintillation counting analysis
Fibroblast growth factor receptor 1 (Homo sapiens), sequence (P11362 22-822 limits assumed): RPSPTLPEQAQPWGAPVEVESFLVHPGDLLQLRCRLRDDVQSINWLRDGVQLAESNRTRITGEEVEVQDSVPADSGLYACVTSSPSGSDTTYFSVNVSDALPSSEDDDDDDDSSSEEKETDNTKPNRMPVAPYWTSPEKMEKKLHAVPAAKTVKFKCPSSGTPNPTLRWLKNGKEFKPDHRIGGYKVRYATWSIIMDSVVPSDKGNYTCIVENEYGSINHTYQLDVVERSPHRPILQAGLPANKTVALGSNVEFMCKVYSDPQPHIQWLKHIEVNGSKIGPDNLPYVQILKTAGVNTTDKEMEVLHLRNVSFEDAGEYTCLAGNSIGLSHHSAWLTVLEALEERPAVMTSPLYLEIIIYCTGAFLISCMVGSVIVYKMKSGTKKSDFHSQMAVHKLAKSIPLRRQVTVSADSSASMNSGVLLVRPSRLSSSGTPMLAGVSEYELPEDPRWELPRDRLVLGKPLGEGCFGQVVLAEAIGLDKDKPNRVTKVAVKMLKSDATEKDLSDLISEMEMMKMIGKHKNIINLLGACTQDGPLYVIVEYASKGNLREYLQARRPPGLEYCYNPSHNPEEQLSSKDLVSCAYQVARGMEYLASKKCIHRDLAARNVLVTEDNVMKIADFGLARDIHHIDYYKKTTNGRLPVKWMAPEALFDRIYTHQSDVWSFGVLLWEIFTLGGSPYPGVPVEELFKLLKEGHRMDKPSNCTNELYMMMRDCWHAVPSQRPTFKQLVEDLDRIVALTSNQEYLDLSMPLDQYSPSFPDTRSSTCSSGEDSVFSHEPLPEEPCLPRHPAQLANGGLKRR

[6] = biological target: Hepatocyte growth factor receptor (Homo sapiens) (UniProt P08581); test: Inhibition of human HGFR using KKKSPGEYVNIEFG as substrate assessed as residual activity at 10 uM incubated for 10 mins prior to ATP addition measured after 20 mins by liquid scintillation counting analysis
Hepatocyte growth factor receptor (Homo sapiens), sequence (P08581 whole entry): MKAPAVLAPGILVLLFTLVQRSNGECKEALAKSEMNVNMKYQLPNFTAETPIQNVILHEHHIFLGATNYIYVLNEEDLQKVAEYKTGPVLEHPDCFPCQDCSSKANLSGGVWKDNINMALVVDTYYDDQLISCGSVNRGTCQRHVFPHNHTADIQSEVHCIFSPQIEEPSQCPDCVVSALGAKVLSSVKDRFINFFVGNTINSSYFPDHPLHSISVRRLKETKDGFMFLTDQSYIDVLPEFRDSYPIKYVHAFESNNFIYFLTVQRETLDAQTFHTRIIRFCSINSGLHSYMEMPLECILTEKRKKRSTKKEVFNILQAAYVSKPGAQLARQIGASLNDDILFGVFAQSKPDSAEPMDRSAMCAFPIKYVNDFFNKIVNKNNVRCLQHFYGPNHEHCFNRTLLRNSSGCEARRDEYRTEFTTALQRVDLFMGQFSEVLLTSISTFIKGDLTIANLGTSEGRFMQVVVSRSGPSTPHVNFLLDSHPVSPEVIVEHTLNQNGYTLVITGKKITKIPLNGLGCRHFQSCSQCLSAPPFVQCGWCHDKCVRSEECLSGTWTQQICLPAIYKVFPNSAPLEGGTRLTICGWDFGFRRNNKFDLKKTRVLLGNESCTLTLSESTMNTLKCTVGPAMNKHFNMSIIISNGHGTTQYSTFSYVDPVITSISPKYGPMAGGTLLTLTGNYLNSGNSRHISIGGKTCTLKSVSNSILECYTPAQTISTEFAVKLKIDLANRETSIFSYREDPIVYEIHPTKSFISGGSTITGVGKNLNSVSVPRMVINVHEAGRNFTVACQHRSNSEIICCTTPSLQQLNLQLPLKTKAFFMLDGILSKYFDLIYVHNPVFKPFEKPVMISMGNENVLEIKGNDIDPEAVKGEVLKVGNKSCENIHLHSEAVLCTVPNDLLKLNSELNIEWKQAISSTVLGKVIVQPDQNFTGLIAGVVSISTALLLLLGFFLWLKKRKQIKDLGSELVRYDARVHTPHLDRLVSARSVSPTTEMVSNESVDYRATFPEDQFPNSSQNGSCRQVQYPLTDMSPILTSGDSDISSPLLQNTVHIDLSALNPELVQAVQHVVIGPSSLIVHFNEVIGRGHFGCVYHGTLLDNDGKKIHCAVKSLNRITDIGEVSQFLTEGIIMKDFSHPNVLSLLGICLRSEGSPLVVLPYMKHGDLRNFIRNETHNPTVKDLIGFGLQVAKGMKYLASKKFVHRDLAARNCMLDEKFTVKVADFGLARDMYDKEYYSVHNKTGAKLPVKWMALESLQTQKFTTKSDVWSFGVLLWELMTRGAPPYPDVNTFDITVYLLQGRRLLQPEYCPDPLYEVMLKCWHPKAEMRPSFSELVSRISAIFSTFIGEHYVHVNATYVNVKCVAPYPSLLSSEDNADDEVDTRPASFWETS

[7] = biological target: T2, Aurora kinase A (Homo sapiens) (UniProt O14965); test: Inhibition of human Aurora A using Kemptide as substrate assessed as residual activity at 10 uM incubated for 10 mins prior to ATP addition measured after 20 mins by liquid scintillation counting analysis
T2 sequence (whole entry): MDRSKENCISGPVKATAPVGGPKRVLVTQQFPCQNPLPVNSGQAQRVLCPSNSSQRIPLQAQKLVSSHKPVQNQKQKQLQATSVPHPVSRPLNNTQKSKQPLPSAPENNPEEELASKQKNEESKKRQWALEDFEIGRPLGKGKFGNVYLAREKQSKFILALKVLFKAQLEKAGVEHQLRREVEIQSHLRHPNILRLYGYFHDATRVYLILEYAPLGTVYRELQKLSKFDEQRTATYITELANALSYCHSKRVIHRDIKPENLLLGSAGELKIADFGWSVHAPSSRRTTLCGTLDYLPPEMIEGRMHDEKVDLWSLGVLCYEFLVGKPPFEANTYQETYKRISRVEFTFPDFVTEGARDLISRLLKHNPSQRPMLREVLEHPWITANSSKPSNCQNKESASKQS

[8] = biological target: T3, Mitogen-activated protein kinase kinase kinase 5 (Homo sapiens) (UniProt Q99683); test: Inhibition of human ASK1 using MBP as substrate assessed as residual activity at 10 uM incubated for 10 mins prior to ATP addition measured after 20 mins by liquid scintillation counting analysis
T3 sequence (whole entry): T1 sequence (Q99683 whole entry)

[9] = biological target: T1, Mitogen-activated protein kinase kinase kinase 5; test: Competitive inhibition of human ASK1 using MBP as substrate incubated for 10 mins prior to ATP addition measured after 20 mins by Lineweaver-Burk plot analysis
Procedure, shortened: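 ASK1 activity with MBP substrate and γ-³²P-ATP. Enzyme and substrate sit in MOPS pH 7.2 buffer (EGTA, EDTA, DTT, BSA, β-glycerophosphate). Inhibitor from a DMSO stock is pre-mixed with them on ice for 10 min. The reaction starts with ATP/MgCl₂. Substrate concentration curves are run at several inhibitor levels, in triplicate, and analysed by Lineweaver–Burk linearized plots.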

SMILES: O=C1/C(=C/c2ccc(-c3ccc(Br)cc3)o2)SC(=S)N1c1cccc(O)c1
- IC50 [1]: 2 µM

SMILES: CCCC(C(=O)O)N1C(=O)/C(=C/c2ccc(-c3ccc(Br)cc3)o2)SC1=S (configuration not stated)
- IC50 [1]: 0.5 µM

SMILES: O=C(O)CCN1C(=O)/C(=C/c2ccc(-c3ccccc3F)o2)SC1=S
- Activity [2]: 56%
- Activity [3]: 87%
- Activity [4]: 44%
- Activity [5]: 22%
- Activity [6]: 32%
- Activity [7]: 39%
- Activity [8]: 2.5%
- IC50 [1]: 0.3 µM

SMILES: O=C(O)CN1C(=O)/C(=C/c2ccc(-c3ccccc3F)o2)SC1=S
- IC50 [1]: 3 µM

SMILES: O=C(O)CCCCCN1C(=O)/C(=C/c2ccc(-c3cccc(C(F)(F)F)c3)o2)SC1=S
- IC50 [1]: 0.5 µM

SMILES: O=C(O)CCCN1C(=O)/C(=C/c2ccc(-c3cccc(Cl)c3)o2)SC1=S
- IC50 [1]: 0.35 µM

SMILES: O=C(O)CN1C(=O)/C(=C/c2ccc(-c3ccccc3Cl)o2)SC1=S
- IC50 [1]: 1.25 µM

SMILES: O=C(O)CCN1C(=O)/C(=C/c2ccc(-c3ccccc3Cl)o2)SC1=S
- IC50 [1]: 0.75 µM

SMILES: CCCC(C(=O)O)N1C(=O)/C(=C/c2ccc(-c3ccc(Cl)c(Cl)c3)o2)SC1=S (configuration not stated)
- IC50 [1]: 3.9 µM

SMILES: O=C(O)CCCN1C(=O)/C(=C/c2ccc(-c3ccccc3Cl)o2)SC1=S
- Activity [2]: 15%
- Activity [3]: 41%
- Activity [4]: 22%
- Activity [5]: 16%
- Activity [6]: 25%
- Activity [7]: 14%
- Activity [8]: 3.5%
- IC50 [1]: 0.3 µM

SMILES: O=C1/C(=C/c2ccco2)SC(=S)N1c1cccnc1
- IC50 [1]: > 33 µM

SMILES: CC(C(=O)O)N1C(=O)/C(=C/c2ccc(-c3ccc(Cl)c(Cl)c3)o2)SC1=S (configuration not stated)
- Activity [2]: 34%
- Activity [3]: 46%
- Activity [4]: 29%
- Activity [5]: 88%
- Activity [6]: 65%
- Activity [7]: 14%
- Activity [8]: 3%
- Ki [9]: 0.34 µM
- IC50 [1]: 0.65 µM

SMILES: O=C(O)CN1C(=O)/C(=C/c2ccco2)SC1=S
- IC50 [1]: > 33 µM

SMILES: O=C1NC(=S)S/C1=C\c1cccnc1
- IC50 [1]: > 33 µM

SMILES: O=C(O)CCCN1C(=O)/C(=C/c2ccc(-c3c(Cl)cccc3Cl)o2)SC1=S
- IC50 [1]: 0.5 µM

SMILES: CCC(C(=O)O)N1C(=O)/C(=C/c2ccc(-c3cccc(Cl)c3)o2)SC1=S (configuration not stated)
- IC50 [1]: 0.75 µM

SMILES: COC(=O)c1ccc(/C=C2\SC(=S)N(c3ccc(O)c(C(=O)O)c3)C2=O)cc1
- IC50 [1]: > 33 µM

SMILES: O=C(O)CCCN1C(=O)/C(=C/c2ccc(-c3ccccc3F)o2)SC1=S
- IC50 [1]: 3 µM

SMILES: CSCCC(C(=O)O)N1C(=O)/C(=C/c2ccc(-c3ccc(Cl)c(Cl)c3)o2)SC1=S (configuration not stated)
- IC50 [1]: 0.75 µM

SMILES: O=C(O)CC(C(=O)O)N1C(=O)/C(=C/c2ccc(-c3ccc(Br)cc3)o2)SC1=S (configuration not stated)
- IC50 [1]: 2.8 µM

SMILES: O=C(O)CC(C(=O)O)N1C(=O)/C(=C/c2ccc(-c3c(Cl)cccc3Cl)o2)SC1=S (configuration not stated)
- IC50 [1]: 1 µM

SMILES: O=C(O)CCN1C(=O)/C(=C/c2ccc(-c3cccc(Cl)c3)o2)SC1=S
- IC50 [1]: 1 µM

SMILES: CCc1ccc(-c2ccc(/C=C3\SC(=S)N(C(CC(=O)O)C(=O)O)C3=O)o2)cc1 (configuration not stated)
- IC50 [1]: 1.8 µM

SMILES: O=C1/C(=C/c2ccc(-c3ccc(Cl)c(Cl)c3)o2)SC(=S)N1c1ccc(F)cc1
- IC50 [1]: > 33 µM

SMILES: COC(=O)CCCN1C(=O)/C(=C/c2ccc(-c3ccccc3F)o2)SC1=S
- IC50 [1]: > 33 µM

SMILES: O=C1/C(=C/c2ccc(Cl)cc2Cl)SC(=S)N1Nc1ccccc1
- IC50 [1]: > 33 µM

SMILES: O=C(O)c1ccc(N2C(=O)/C(=C/c3cccnc3)SC2=S)cc1
- IC50 [1]: > 33 µM

SMILES: O=C(O)CN1C(=O)/C(=C/c2ccncc2)SC1=S
- IC50 [1]: > 33 µM

SMILES: O=C(O)CCCN1C(=O)/C(=C/c2ccc(-c3ccc(Br)cc3)o2)SC1=S
- Activity [2]: 28%
- Activity [3]: 92%
- Activity [4]: 28%
- Activity [5]: 10%
- Activity [6]: 51%
- Activity [7]: 100%
- Activity [8]: 3%
- IC50 [1]: 0.2 µM

SMILES: O=C(O)CCCCCN1C(=O)/C(=C/c2ccc(-c3ccccc3Cl)o2)SC1=S
- IC50 [1]: 0.5 µM

SMILES: O=C(O)CCCN1C(=O)/C(=C/c2ccc(-c3cc(Cl)ccc3Cl)o2)SC1=S
- IC50 [1]: 0.35 µM

SMILES: CCCC(C(=O)O)N1C(=O)/C(=C/c2ccc(-c3ccc([N+](=O)[O-])cc3)o2)SC1=S (configuration not stated)
- IC50 [1]: 1.8 µM

SMILES: O=C(O)CCN1C(=O)/C(=C/c2ccc(-c3ccc([N+](=O)[O-])cc3)o2)SC1=S
- IC50 [1]: 0.65 µM

SMILES: COC(=O)CCCN1C(=O)/C(=C/c2ccc(-c3ccc(Br)cc3)o2)SC1=S
- IC50 [1]: > 33 µM

SMILES: CCC(C(=O)O)N1C(=O)/C(=C/c2ccc(-c3cc(Cl)ccc3Cl)o2)SC1=S (configuration not stated)
- IC50 [1]: 0.5 µM

SMILES: CCOC(=O)c1ccc(-c2ccc(/C=C3\SC(=S)N(C(CC(=O)O)C(C)=O)C3=O)o2)cc1 (configuration not stated)
- IC50 [1]: 0.8 µM

SMILES: O=C(O)CCCCCN1C(=O)/C(=C/c2ccc(-c3ccc(Br)cc3)o2)SC1=S
- Activity [2]: 34%
- Activity [3]: 65%
- Activity [4]: 46%
- Activity [5]: 5%
- Activity [6]: 7%
- Activity [7]: 21%
- Activity [8]: 3%
- IC50 [1]: 0.2 µM

SMILES: O=C1NC(=S)S/C1=C\c1ccc(-c2ccccc2[N+](=O)[O-])o1
- IC50 [1]: > 33 µM

SMILES: CCC(C(=O)O)N1C(=O)/C(=C/c2ccc(-c3ccc(Br)cc3)o2)SC1=S (configuration not stated)
- IC50 [1]: 0.5 µM

SMILES: O=C(O)C(Cc1ccccc1)N1C(=O)/C(=C/c2ccncc2)SC1=S (configuration not stated)
- IC50 [1]: > 33 µM

SMILES: O=C1NC(=S)S/C1=C\c1cccc(Br)c1
- IC50 [1]: > 33 µM
